The list is not random: actives were taken first. Their share in the collection is about 1.7%.
Cneo AK release: Cryptococcus neoformans cell lysis inducers, primary screen, AK release luminescence, single concentration; C. neoformans lysis, adenylate kinase release luminescence, 4 h; normalised: neutral wells 0, clomiphene wells 100; lysis activity, % at 15 µM; 0.2% of 360,000 active; AID 651654, 2012;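 active = mean lysis activity across replicates of at least 80%, whatever share of replicates individually reach that level; inactive = mean lysis activity below 80%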
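Assay system: log-phase C. neoformans yeast / Quantity: yeast cell density of 5 × 10^6 cells/mL / Medium: fresh YPD growth medium / Compound: single dose / Timing: static 4 h at 37 °C with compound, 1 h detection / Measured by: adenylate kinase release luminescence / Read-out: lysis from increased AK signal / Benchmarks: Clomiphene as positive lysis control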
CaV13 ICDI inh: Primary screen for inhibitors of IQ motif and Ca2+-dependent inactivation inhibitor domain binding in CACNA1D, Förster resonance energy transfer in living cells, …; 0.098% of 340,000 active; HEK cells, CFP/YFP FRET ICDI-IQ, plate reader, 10 min; percent FRET-ratio fall versus neutral wells; inhibition, % at 12.3 µM;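 active = mean replicate inhibition of at least 30% and at least 1% of replicates passing that level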
CFTR F508del cor: F508del CFTR correction, initial screen, CFBE line, single point | activity (quench increase), % at 7.58 µM | CFBE cells, YFP halide quenching; stimulated with forskolin plus potentiator P3; % fluorescence drop versus neutral controls | AID 720511, 2013 | 0.36% of 350,000 active;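 active = mean added fluorescence quench of at least 8% versus neutral control, with both replicates also reaching 8%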;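 also: cells transiently co-express mutant CFTR-F508del with the halide-sensitive YFP; corrector assay measuring rescue of mutant channel to the surface after 24 h compound exposure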
rRNA inh HTS: reduced GFP signal of wild-type E. coli, primary screen, bacterial rRNA inhibitor project, GFP/RFP fluorescence, OD600, single point; E. coli WT GFP vs humanized-ribosome RFP mutants, 24 h; hits give low values; DMSO median 0, no signal -100; GFP signal change (wild-type ribosome), % (concentration not given with the values); 1.6% of 350,000 active; AID 720706, 2013;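 active = significant combined selectivity score with lowered wild-type GFP, culture density cut under 30%, mutant RFP and density less affected; inactive = any of these conditions unmet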
Numbers stand for hits; 0 = inactive; ? = inconclusive; - = not tested or not shown; + = active, no number; ! = not active in a repeat.

SMILES | Cneo AK release | CaV13 ICDI inh | CFTR F508del cor | rRNA inh HTS
CCOC(=O)c1cn[nH]c1NC(=S)Nc1ccc(Cl)cc1 | 0 | 0 | 0 | -41
Cc1ccc(S(=O)(=O)N(C)C[C@@H]2Oc3ccc(NC(=O)Nc4cccc5ccccc45)cc3C(=O)N([C@@H](C)CO)C[C@H]2C)cc1 | - | - | 0 | 0
Cc1ccc(C(=O)OCC(=O)Nc2cccc(S(=O)(=O)NC3=NCCCCC3)c2)c(C)c1 | 0 | 0 | 0 | -22
CCc1ccc(N2CC(C(=O)Nc3ccccc3N3CCCC3)CC2=O)cc1 (stereo not drawn) | 0 | 0 | 9.2 | 0
O=C(C[C@@H]1C=C[C@@H](NC(=O)C2CCC2)[C@H](CO)O1)NC1CCC1 | 95.8 | - | 0 | 0
O=C(O)c1cc(/C=C/c2ccc(N3CCOCC3)cc2)nc2ccccc12 | - | 0 | 0 | -25
CC(C)NC(=O)c1ccc(COc2cccc3ccccc23)o1 | 0 | 0 | 9.8 | 0
O=C(c1ccccc1)N1CCN(c2ccc(NCc3ccc4c(c3)OCO4)cc2)CC1 | 0 | 56 | 0 | 0
CCC(=O)N[C@@H]1C=C[C@H](CC(=O)NCC2CCCCC2)O[C@@H]1CO | 0 | - | 0 | 0
Cc1c(C)c2cc3c(C)coc3cc2oc1=O | 0 | 0 | 0 | 0
C[C@H](CO)N1C[C@H](C)[C@@H](CN(C)C(=O)Nc2ccc3c(c2)OCO3)Oc2ccc(NC(=O)Nc3ccccc3)cc2C1=O | - | - | 0 | 0
CCOC(=O)c1c(-c2ccc(OC)c(OC)c2)csc1NC(=O)C1CCCO1 (stereo not drawn) | - | 0 | 0 | -37.0
C[C@H](CO)N1C[C@H](C)[C@@H](CN(C)S(=O)(=O)c2cccs2)Oc2ccc(NC(=O)Nc3ccc4c(c3)OCO4)cc2CC1=O | 0 | - | 0 | 0
O=C(N/N=C/c1ccc(O)cc1)c1cc(-c2ccc3c(c2)OCO3)n[nH]1 | 0 | 0 | 0 | 0
Clc1ccc2c(c1)-c1ccccc1C1=NCCN12 | - | 0 | 8.3 | -
COc1ccccc1/C=N/NC(=S)NCc1ccco1 | 89.3 | 0 | 0 | 0
CCOc1ccc(CN(C)CC(=O)NCc2ccccc2Cl)cc1 | - | 0 | - | -28.1
Cc1[nH]c2ccccc2c1/C=C(\C#N)C(=O)NCC1CCCO1 (stereo not drawn) | - | 0 | 0 | -23.3
Cc1ccc(S[C@]2(C(=O)NCc3ccccc3)CC(=O)N(C3CCCCC3)[C@@H]2c2ccc(CO)cc2I)cc1 | 0 | - | 0 | -
COC(=O)c1cc(C)sc1NC(=O)C1CC(=O)NN1Cc1ccccc1 (stereo not drawn) | - | 0 | 0 | -31.9
O=C(N/N=C/c1cccc([N+](=O)[O-])c1)c1cc(-c2ccc3c(c2)OCO3)n[nH]1 | 0 | 0 | 0 | 0
C[C@@H]1CN([C@@H](C)CO)C(=O)c2cc(NC(=O)CCN3CCOCC3)ccc2O[C@H]1CN(C)S(=O)(=O)c1ccc(F)cc1 | 0 | - | 0 | 0
Cc1cc(N2CCN(C)CC2)nc2ccc(NC(=S)NCc3cccs3)cc12 | 0 | 0 | 0 | -23.4
CCOCCCNC(=S)N1CCCN(c2nc3cc(C)c(C)cc3cc2C#N)CC1 | - | 93.6 | 0 | 0
Cc1cc(C(=O)Nc2cccc3c2O[C@H](CN(C)S(C)(=O)=O)[C@H](C)CN([C@@H](C)CO)C3=O)n(C)n1 | 0 | - | 0 | 0
SMILES | Cneo AK release | CaV13 ICDI inh | CFTR F508del cor | rRNA inh HTS
O=C(CCl)N(CCCNC(=O)C(F)(F)F)c1ccc([N+](=O)[O-])cc1 | 0 | 0 | 0 | 0
Cc1cc(C(=O)N/N=C/c2ccc([N+](=O)[O-])cc2)c2ccccc2n1 | 0 | 0 | 14.1 | 0
C[C@@H]1CN([C@H](C)CO)C(=O)c2cccc(NC(=O)C3CC3)c2O[C@@H]1CN(C)S(=O)(=O)c1ccc(Cl)cc1 | 0 | - | 0 | 0
COc1ccc(C(=O)NCc2c(C)oc(C)c2C(=O)O)cc1 | 0 | 0 | 0 | 0
COc1ccccc1-c1ccc(SCc2ccccc2F)nn1 | - | 0 | 0 | -36
COc1ccc(C(=O)c2sc3nc(-c4ccc(OC)cc4)ccc3c2N)cc1 | - | 134.4 | 0 | 0
CC[C@@]1(O)C(=O)OCc2c1cc1n(c2=O)Cc2cc3c(CN(C)C)c(O)ccc3nc2-1 | 0 | 0 | 26 | 0
O=C(Cc1cccc2ccccc12)Nc1cc(Cl)ccc1C(=O)O | 0 | 0 | 0 | 0
COc1ccc(C(=O)N/N=C/c2ccc(N3CCOCC3)s2)cc1OC | 0 | 0 | 0 | -16
CO/N=C/C(=N\Nc1ccc(OC)cc1)C(=O)c1ccc(OC)cc1 | 0 | - | - | -
C[C@H](CO)N1C[C@H](C)[C@@H](CN(C)S(C)(=O)=O)Oc2ccc(NS(=O)(=O)c3ccc(Cl)cc3)cc2C1=O | - | - | 0 | 0
Cc1ccc(S(=O)(=O)N2C[C@@H](O)COC[C@@H]3O[C@H](CC(=O)NCc4ccc5c(c4)OCO5)CC[C@H]32)cc1 | 109.3 | - | 0 | 0
CCCCc1ccc(Nc2nc(CCC)cc(=O)[nH]2)cc1 | 0 | 0 | - | -
C=CC[C@@H](CC(=O)N(CCO)Cc1ccccc1)C(=O)N[C@H](COC(=O)[C@H](CC=C)CC(=O)OC(C)(C)C)Cc1c[nH]c2ccccc12 | 0 | 0 | 8.5 | 0
Cc1ccc2c(c1)C(=O)C(=O)N2CCOc1ccccc1 | 0 | 0 | 0 | -23.0
CC(C)(C)C(=O)c1c(N)[nH]c(C(=O)c2ccccc2)c1-c1ccc(Cl)cc1 | - | 0 | 0 | 0
O=C(NN=Cc1ccccc1O)c1cccc([N+](=O)[O-])c1 | 0 | 0 | 11 | -27
CCOc1ccc2nc(NCCCNC(=O)c3cc(OC)c(OC)c(OC)c3)c(C#N)cc2c1 | 0 | + | ? | 0
C/C=C/c1cnc2c(c1)C(=O)N([C@H](C)CO)C[C@H](C)[C@@H](CN(C)C(=O)NCCC)O2 | 0 | - | 0 | 0
CC(=O)Nc1ccc(NS(=O)(=O)c2cc(Cl)sc2Cl)cc1 | 0 | 0 | 0 | 0
CN(C)c1ccc([C@@H]2[C@@H]([N+](=O)[O-])[C@H]3C=Cc4ccccc4N3[C@H]2C(=O)c2ccc(Cl)cc2)cc1 | 0 | 0 | 0 | -27.6
O=C(Nc1ccccc1)N1C[C@@H]2N[C@H](C1)[C@@H]2c1ccc(/C=C/c2ccccc2)cc1 | - | - | 0 | -25
O=C(/C=C/c1ccccc1Cl)Nc1cccc(S(=O)(=O)NC2=NCCCCC2)c1 | - | 0 | - | -
O=C(C[C@@H]1C=C[C@@H](NC(=O)C2CCC2)[C@@H](CO)O1)NC1CCC1 | 0 | - | 0 | 0
O=C(C[C@H]1C=C[C@H](NC(=O)C2CCC2)[C@@H](CO)O1)NC1CCC1 | 91.2 | - | 0 | 0
CC(=NNC(=S)N(Cc1ccccn1)Cc1ccccn1)c1cnccn1 | - | 0 | 8.2 | -16
COc1ccc(NC(=O)N(C)C[C@H]2OCCCC[C@H](C)Oc3ccc(NC(=O)C4CCCCC4)cc3C(=O)N([C@@H](C)CO)C[C@@H]2C)cc1 | 90 | - | 0 | 0
Cc1c(Cc2ccc3c(c2)OCO3)sc(NC(=O)c2cccc3ccccc23)c1C(N)=O | 0 | 0 | 0 | 0
